# Source: PubChem (several laboratories)
# Yeast growth inh: reduces growth of yeast BB579 in restrictive medium. inhibition, % at 10 µM. S. cerevisiae BB579 growth, OD615, 48 h. hit rate 0.51% among 140,000. AID 804;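 active = inhibition above a set limit, 3 SD over the mean compound inhibition, cut at about 44% in these data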
#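 test system = yeast BB579 (DeaD) | buffer or medium = restrictive CSMM-D medium | doses = single compound dose of 10 µM, 0.25% DMSO final | times = 4 h preincubation and 48 h exposure at 30 °C | technique = culture absorbance at 615 nm | benchmarks = amphotericin B 10 µg/mL, positive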
# RAM network inh: inhibitors of the yeast RAM network | S. cerevisiae dse1pr::URA3 reporter, 5-FOA growth OD615, 2 d; analog-sensitive cbk1-as2 kinase mutant strain | inhibition, % at 50 µM | hit rate 1.8% among 190,000 | AID 868;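 active = inhibition above a set limit, 3 SD over mean compound inhibition, cut at about 8.4% in these data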;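 note: 0% = DMSO-only wells with no growth and 100% = 10 µM 1-NA-PP1 full growth; inhibition rescues growth on 5-FOA so higher OD means more RAM inhibition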
# sdo1 growth: compounds rescuing growth of sdo1-depleted yeast, bone marrow failure model; S. cerevisiae sdo1-depleted JHY4D growth rescue, OD600 30 h; stronger effect = higher value; pdr5 snq2 efflux-pump mutant strain; z-score at 10 µM; hit rate 0.21% among 140,000; AID 817;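 active = z-score above 3 at both the 24 hr and the 30 hr optical density reads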;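 note: z-score against mean and SD of all compound wells on the same plate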
# Yeast lifespan up: extends the lifespan of yeast | inhibition of the nicotinamide effect, % at 10 µM | AID 775 | hit rate 0.68% among 130,000 | S. cerevisiae growth with nicotinamide, OD615; deaD strain in restrictive glucose medium;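 active = inhibition above a set limit, placed 3 SD over the median of all compounds, cut at about 26% in these data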;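 note: 0% = nicotinamide-treated wells and 100% = cells grown without nicotinamide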
#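 Assay system: engineered S. cerevisiae DeaD replicative-lifespan strain, galactose-grown log-phase cells; Buffer or medium: CSMM-D glucose medium, restrictive; Probe or stimulus: nicotinamide 1.5 mM; Compound: single dose 10 µM compound, 0.25% DMSO; Schedule: 4 h preincubation then 48 h treatment at 30 °C; Technique: OD615 measurement.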
# * hit, by the source's call; . = not tested or not shown; [ ] = another dose, or the depositor's remark. Compounds with a hit are over-represented: about 2.7% of the library has one in this group of screens.
SMILES,Yeast growth inh,RAM network inh,sdo1 growth,Yeast lifespan up
Oc1ccc(Oc2ncc(Cl)cc2Cl)cc1,-66,0,-0.24,-12
O=S(=O)(c1ccccc1)N(CC(O)Cn1c2ccccc2c2ccccc21)c1ccccc1 (stereo not drawn),-31,4,-1.3,-6
CCCN(CCC)CCNS(=O)(=O)c1ccc2c(c1)CCN2C(=O)C1CCC1,-69,2,0.12,-3
Cc1cc(C)c(S(=O)(=O)c2ccccc2)c(OC(=O)c2ccc(Cl)cc2Cl)n1,-52,0,1,52*
COc1cc(/C=C(\NC(C)=O)C(=O)Nc2cccc(O)c2)ccc1OC(C)=O,-16,2,0.72,-1
CCCCNc1oc(-c2cccs2)nc1S(=O)(=O)c1ccccc1,-26,9.5*,-1.9,12
COc1ccccc1C(=O)OCC(=O)Nc1ccc(OC(F)F)cc1,-28,1,0.15,-14
Cc1cc(C(=O)Nc2nnc(-c3ccccc3)s2)no1,-39,3,0.09,27*
O=c1cc(-c2ccccc2)[nH]n1-c1nc2ccccc2[nH]1,97*,1,2.1,-26
CC(C)CN1CCNC(=O)C1CC(=O)NCc1cnn(-c2cccc(F)c2)c1 (stereo not drawn),.,4,.,.
O=C(CNC(=O)c1ccccc1Cl)OC1CCOC1=O (stereo not drawn),.,3,.,.
CCOC12NC(=O)CC(=O)N1C(c1ccccc1)=CS2 (stereo not drawn),-23,9.9*,-1.3,-10
Fc1ccc(NC(=S)N2CCc3ccccc3C2)c(F)c1,.,0,.,.
CCN(CC)CCNC(C(=O)Nc1cccc(C(C)=O)c1)c1ccccc1 (stereo not drawn),.,1,.,.
CC(=O)c1ccc(-n2c(CCC(=O)O)ccc2-c2cccs2)cc1,-37,9.7*,0.77,-27
CCCn1c(Nc2nc3ccccc3n2C)nc2ccccc21,90*,0,1.1,-30
COc1cc([N+](=O)[O-])ccc1NC(=O)CN1CCN(C(=O)c2ccco2)CC1,.,2,.,.
CCOC(=O)C(C)/C(C)=N\Nc1ccc([N+](=O)[O-])cc1[N+](=O)[O-] (stereo not drawn),.,-2,.,.
CCc1ccc(-c2cn(C3CCCCC3)c(=S)[nH]2)cc1,.,2,.,.
O=c1cc(O)c2c(=O)n(-c3ccccc3)c3c(c2o1)CCCCC3,-56,0,0.08,78*
O=C(/C=C/c1ccc(N2CCCCC2)c([N+](=O)[O-])c1)c1ccc(O)cc1,.,8.6*,.,.
Cc1c(Cl)cccc1NC(=O)CSC(N)=O,.,4,.,.
COc1ccc(CNC(=O)C(c2ccco2)N(Cc2cccs2)C(=O)Cc2cccs2)cc1 (stereo not drawn),-86,5,-1.8,1
COc1ccc(C(=O)/C=C/c2ccc(F)cc2)c(OC(=O)c2ccc([N+](=O)[O-])cc2)c1,-16,2,-1.7,-5
O=C(COc1c(Br)cc(Br)c2cccnc12)N1CCCCC1,.,-1,.,.
SMILES,Yeast growth inh,RAM network inh,sdo1 growth,Yeast lifespan up
CCOC(=O)c1cc(C#N)c(SCc2ccc(C#N)cc2)nc1C,-14,10*,0.14[10.1 µM],-10
COC(=O)c1sc(-c2ccccc2)cc1NC(=O)c1ccccc1,-14,4,-1.1,0
COCCCNC(=S)NC1CCCCC1,-30,0,0.36,7
O=C(/C=C/c1ccccc1)NC(NC(=S)Nc1cccc(Cl)c1)C(Cl)(Cl)Cl (stereo not drawn),-26,8.9*,0.54,0
Cc1cccc(/C=N\Nc2cn[nH]c(=O)c2Cl)c1,-48,9.8*,-0.37,-23
Cc1cc(/C=C\c2nc(O)c([N+](=O)[O-])c(=O)[nH]2)c(C)n1-c1ccccc1,.,8.7*,.,.
O=Cc1ccc(-c2cc(Cl)ccc2Cl)[nH]1,.,4,.,.
CCC(CC)C(=O)Nc1c(C)n(C)n(-c2ccccc2)c1=O,-5,2,0.77,57*
COc1ccc2c(c1)S/C(=C\C(=O)c1ccncc1)N2C,92*,2,-2.4,-14
CC(C)CCNC(=O)c1cc(-c2ccco2)nc2ccccc12,-25,4,-0.47,-5
O=c1c2c(nc3n1CCCCC3)-c1ccccc1CC21CCCCC1,-38,9.9*,-0.89,.
CCN(CC)S(=O)(=O)c1ccc(N=Cc2c(C)c(C#N)c(=O)n(C)c2O)cc1,-30,0,-0.3,-3
O=C(/C(=C\c1ccccc1)c1nc2ccccc2[nH]1)c1ccc(Cl)cc1,-45,1,-1.9,7
N#C/C(C(N)=O)=c1/ccc2c(c1)N1C3=C(CCCC3)CC3CCCCC31N=2 (stereo not drawn),-19,8,-1.7,37*
CSc1nc(S(=O)(=O)c2ccc(C)cc2)c(Cl)s1,.,1,.,.
CCOC(=O)c1cc2sccc2n1CCCN1C(=O)c2ccccc2C1=O,-36,9.0*,-2,-2
COc1ccc(/C=C(/NC(=O)c2ccc(OC)cc2)C(=O)NCCc2c[nH]c3ccccc23)cc1,-45,8.5*,0.33,-4
O=c1cc(-c2c(F)c(F)c(F)c(F)c2F)oc2c(F)c(F)c(F)c(F)c12,-32,0,-1.9,106*
CCCCOc1ccccc1Cn1c(=O)oc2ccccc21,-18,11*,-0.57,-1
Cc1ccc(C(=O)NCCSC2CCCCC2)cc1S(=O)(=O)Nc1ccccc1,-51,11*,-0.24,-9
COc1ccccc1NC(=O)CSc1nnc(-c2ccncc2)o1,-42,1,0.67,-13
COc1ccc(CN(C#N)c2nc(SC)nc(N(C)C)n2)cc1,-31,11*,-2.4,-7
Cc1cccc(Cn2c(C)nc3c(N)c(C)c(C)cc32)c1,.,1,.,.
NNC(=O)c1ccc(COc2ccc3c(c2)CCC3)o1,91*,-1,-1.6,-9
Cn1c2ccccc2c(=O)n2c(=O)c3ccccc3cc12,47*,1,-0.3,-7
SMILES,Yeast growth inh,RAM network inh,sdo1 growth,Yeast lifespan up
Cc1cccc(OCc2nc(C#N)c(NCc3ccc4c(c3)OCO4)o2)c1,-74,11*,-1.5,-6
Cn1c(=O)c2[nH]c(CN3CCN(Cc4ccccc4)CC3)nc2n(C)c1=O,10,0,0.05,-17
CCC(C)N1C(=O)S/C(=C/c2ccc(N3CCOCC3)cc2C)C1=O (stereo not drawn),-25,8,-0.36,-2
Cc1c(NC(=O)c2ccc(F)cc2)c(=O)n(-c2ccccc2)n1C,-15,3,0.15,-3
O=c1ccn(CCc2c[nH]c3ccccc23)c2c1CCCC2,.,1,.,.
CN(C)N1C(=O)CC(N2CCCCC2)C1=O (stereo not drawn),.,3,.,.
COc1ccc(OCCSc2nnc(C(C)NC(=O)c3ccccc3F)n2C)cc1 (stereo not drawn),.,-1,.,.
CN(C)CC(C(=O)c1ccccc1)c1ccccc1 (stereo not drawn),-38,1,-2.7,101*
COc1ccc(C(=O)COC(=O)c2cc(S(=O)(=O)NCc3ccccc3)ccc2O)cc1,.,9.1*,.,.
COc1ccccc1C(=O)/C=C/c1ccc(N2CCCCC2)c([N+](=O)[O-])c1,-33,9.7*,-0.39,3
